{
  "source": "ChEMBL document CHEMBL1133502",
  "about": "“Thio- and oxoflavopiridols, cyclin-dependent kinase 1-selective inhibitors: synthesis and biological effects” (J Med Chem, 2000)",
  "key": {"[1]": {"test": "Inhibition of Mitogen-activated protein kinase", "design": "species or system Xenopus laevis"}, "[2]": {"test": "Inhibition of PKA kinase", "design": "species or system Bos taurus", "procedure,_shortened": "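Bovine heart PKA (2 units) with 500 ng GST-TK fusion substrate and 25 μM [32P]ATP, in 50 mM Tris pH 7.5, 10 mM MgCl2. Incubated 1 h at 30 °C. Read-out by TCA precipitation.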"}, "[3]": {"biological_target": "Protein kinase C (PKC)", "test": "Inhibition of rat brain PKC kinase", "procedure,_shortened": "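Commercial PKC assay system run at 20 μM ATP. Read-out by spotting onto p81 phosphocellulose.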"}, "[4]": {"biological_target": "Epidermal growth factor receptor (Homo sapiens, UniProt P00533)", "sequence (P00533 whole entry)": "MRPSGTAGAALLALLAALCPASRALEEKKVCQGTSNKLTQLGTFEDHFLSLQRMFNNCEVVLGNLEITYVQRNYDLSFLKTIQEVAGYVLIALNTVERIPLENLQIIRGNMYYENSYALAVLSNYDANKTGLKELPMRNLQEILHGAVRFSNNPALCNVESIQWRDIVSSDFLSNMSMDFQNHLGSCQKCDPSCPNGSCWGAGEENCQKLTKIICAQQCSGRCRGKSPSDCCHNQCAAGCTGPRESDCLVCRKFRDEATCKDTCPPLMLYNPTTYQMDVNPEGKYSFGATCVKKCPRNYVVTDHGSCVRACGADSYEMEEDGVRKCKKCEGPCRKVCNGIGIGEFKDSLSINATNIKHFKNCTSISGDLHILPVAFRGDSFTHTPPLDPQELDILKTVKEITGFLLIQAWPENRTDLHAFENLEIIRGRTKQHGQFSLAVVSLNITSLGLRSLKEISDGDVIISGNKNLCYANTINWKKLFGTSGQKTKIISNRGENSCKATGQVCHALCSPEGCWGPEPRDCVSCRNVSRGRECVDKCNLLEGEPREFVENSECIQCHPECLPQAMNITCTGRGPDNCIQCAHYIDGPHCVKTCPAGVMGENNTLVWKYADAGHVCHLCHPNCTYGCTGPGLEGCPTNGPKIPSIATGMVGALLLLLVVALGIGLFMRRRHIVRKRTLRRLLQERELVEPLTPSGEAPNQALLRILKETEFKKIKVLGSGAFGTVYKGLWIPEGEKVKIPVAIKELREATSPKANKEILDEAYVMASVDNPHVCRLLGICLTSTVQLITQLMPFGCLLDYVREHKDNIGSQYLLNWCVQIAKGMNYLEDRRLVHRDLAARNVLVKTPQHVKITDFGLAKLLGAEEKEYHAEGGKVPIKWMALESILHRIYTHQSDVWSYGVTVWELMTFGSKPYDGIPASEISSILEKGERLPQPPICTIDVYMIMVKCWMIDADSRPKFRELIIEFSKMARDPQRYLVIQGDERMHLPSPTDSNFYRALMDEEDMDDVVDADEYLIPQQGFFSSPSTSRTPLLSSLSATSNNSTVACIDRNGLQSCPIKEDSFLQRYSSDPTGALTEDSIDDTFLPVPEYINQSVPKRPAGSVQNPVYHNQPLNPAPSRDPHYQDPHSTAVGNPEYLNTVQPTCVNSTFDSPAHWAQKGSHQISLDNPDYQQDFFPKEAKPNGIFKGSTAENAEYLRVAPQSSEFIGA", "test": "Inhibition of Epidermal growth factor receptor"}, "[5]": {"biological_target": "Cyclin-dependent kinase 2/cyclin E (Homo sapiens, UniProt P24941)", "test": "Inhibition of Cyclin-dependent kinase 2-cyclin E", "format": "protein-complex assay"}, "[6]": {"biological_target": "Cyclin-dependent kinase 1/cyclin B1 (Homo sapiens, UniProt P06493)", "sequence (P06493 whole entry)": "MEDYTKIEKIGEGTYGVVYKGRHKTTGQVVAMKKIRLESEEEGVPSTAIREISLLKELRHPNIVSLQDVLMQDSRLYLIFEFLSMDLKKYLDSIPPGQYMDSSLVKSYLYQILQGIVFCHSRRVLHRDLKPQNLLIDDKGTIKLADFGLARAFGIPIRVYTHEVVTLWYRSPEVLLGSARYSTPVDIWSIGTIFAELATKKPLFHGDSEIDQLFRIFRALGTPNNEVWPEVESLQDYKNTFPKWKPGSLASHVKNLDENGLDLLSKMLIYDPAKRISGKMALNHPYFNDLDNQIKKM", "sequence (P14635 whole entry, further chain)": "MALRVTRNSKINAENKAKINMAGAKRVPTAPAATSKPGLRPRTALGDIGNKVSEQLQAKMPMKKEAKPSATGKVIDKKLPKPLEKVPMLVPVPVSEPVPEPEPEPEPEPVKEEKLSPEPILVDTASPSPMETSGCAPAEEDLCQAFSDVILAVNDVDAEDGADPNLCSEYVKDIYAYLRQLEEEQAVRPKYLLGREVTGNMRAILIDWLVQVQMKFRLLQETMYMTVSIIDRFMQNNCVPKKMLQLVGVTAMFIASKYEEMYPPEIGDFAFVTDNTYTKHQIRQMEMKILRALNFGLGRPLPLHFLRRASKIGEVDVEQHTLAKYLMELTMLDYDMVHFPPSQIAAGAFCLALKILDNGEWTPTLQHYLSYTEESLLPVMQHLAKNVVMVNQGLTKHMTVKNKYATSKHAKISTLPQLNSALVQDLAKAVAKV", "format": "protein-complex assay"}, "[7]": {"biological_target": "Cyclin-dependent kinase 4/cyclin D1 (Homo sapiens, UniProt P11802)", "sequence (P11802 whole entry)": "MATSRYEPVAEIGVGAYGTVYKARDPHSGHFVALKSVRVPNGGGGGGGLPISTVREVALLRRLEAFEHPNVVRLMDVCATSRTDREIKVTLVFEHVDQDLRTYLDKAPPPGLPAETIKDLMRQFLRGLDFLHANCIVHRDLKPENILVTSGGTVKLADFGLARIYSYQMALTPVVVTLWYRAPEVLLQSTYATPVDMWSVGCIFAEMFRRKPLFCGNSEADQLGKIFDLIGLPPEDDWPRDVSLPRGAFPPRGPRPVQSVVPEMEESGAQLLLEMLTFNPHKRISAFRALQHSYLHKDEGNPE", "sequence (P24385 whole entry, further chain)": "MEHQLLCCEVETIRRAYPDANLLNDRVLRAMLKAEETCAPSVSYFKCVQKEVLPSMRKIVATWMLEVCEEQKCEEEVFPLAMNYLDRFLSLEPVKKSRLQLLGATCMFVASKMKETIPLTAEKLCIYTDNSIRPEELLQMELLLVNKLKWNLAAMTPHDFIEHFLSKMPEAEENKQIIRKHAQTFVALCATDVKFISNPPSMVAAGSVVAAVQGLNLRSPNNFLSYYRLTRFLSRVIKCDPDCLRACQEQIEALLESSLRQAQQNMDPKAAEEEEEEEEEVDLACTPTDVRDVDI", "test": "Inhibition of Cyclin-dependent kinase 4-cyclin D1", "format": "protein-complex assay"}, "[8]": {"biological_target": "Cyclin-dependent kinase 2/cyclin A (Homo sapiens, UniProt P24941)", "test": "Inhibition of Cyclin-dependent kinase 2-cyclin A", "format": "protein-complex assay"}, "[9]": {"test": "Inhibition of Cyclin-dependent kinase 1-cyclin A", "design": "species or system Homo sapiens"}, "[10]": {"tested_on": "A2780", "test": "cells", "conditions": "Homo sapiens"}, "[11]": {"tested_on": "MIA PaCa-2", "test": "cells", "conditions": "Homo sapiens"}, "[12]": {"tested_on": "PC-3", "test": "cells", "conditions": "Homo sapiens"}, "[13]": {"tested_on": "HCT-116", "test": "cells", "conditions": "Homo sapiens"}},
  "data": [
    {"compound": "CN1CC[C@H](c2c(O)cc(O)c3c(=O)cc(Oc4ccccc4Cl)oc23)[C@H](O)C1", "values": [
      {"measurement": "IC50", "setting": "[1]", "result": "> 25", "unit": "µM"},
      {"measurement": "IC50", "setting": "[2]", "result": "> 50", "unit": "µM"},
      {"measurement": "IC50", "setting": "[3]", "result": "> 50", "unit": "µM"},
      {"measurement": "IC50", "setting": "[4]", "result": "> 50", "unit": "µM"}
    ]},
    {"compound": "CN1CCC(c2c(O)cc(O)c3c(=O)cc(Sc4ccccc4)oc23)C(O)C1", "note": "(racemic)", "values": [
      {"measurement": "IC50", "setting": "[5]", "result": 6.59, "unit": "µM"},
      {"measurement": "IC50", "setting": "[6]", "result": 0.44, "unit": "µM"},
      {"measurement": "IC50", "setting": "[7]", "result": 4.1, "unit": "µM"}
    ]},
    {"compound": "CN1CCC(c2c(O)cc(O)c3c(=O)cc(SC(C)(C)C)oc23)C(O)C1", "note": "(racemic)", "values": [
      {"measurement": "IC50", "setting": "[5]", "result": 1.07, "unit": "µM"},
      {"measurement": "IC50", "setting": "[6]", "result": 0.08, "unit": "µM"},
      {"measurement": "IC50", "setting": "[7]", "result": 2.07, "unit": "µM"}
    ]},
    {"compound": "CN1CCC(c2c(O)cc(O)c3c(O)c/c(=N\\c4ccccc4)oc23)C(O)C1", "note": "(racemic)", "values": [
      {"measurement": "IC50", "setting": "[5]", "result": "> 25", "unit": "µM"},
      {"measurement": "IC50", "setting": "[6]", "result": 16.3, "unit": "µM"},
      {"measurement": "IC50", "setting": "[7]", "result": "> 25", "unit": "µM"}
    ]},
    {"compound": "CN1CCC(c2c(O)cc(O)c3c(=O)cc(N4CCCCC4)oc23)C(O)C1", "note": "(racemic)", "values": [
      {"measurement": "IC50", "setting": "[5]", "result": 9.69, "unit": "µM"},
      {"measurement": "IC50", "setting": "[6]", "result": 2.5, "unit": "µM"},
      {"measurement": "IC50", "setting": "[7]", "result": 3.7, "unit": "µM"}
    ]},
    {"compound": "Cc1cc(C)nc(Sc2cc(=O)c3c(O)cc(O)c(C4CCN(C)CC4O)c3o2)n1", "note": "(racemic)", "values": [
      {"measurement": "IC50", "setting": "[5]", "result": 40.4, "unit": "µM"},
      {"measurement": "IC50", "setting": "[6]", "result": 6.4, "unit": "µM"},
      {"measurement": "IC50", "setting": "[7]", "result": 82.5, "unit": "µM"}
    ]},
    {"compound": "CCSc1cc(=O)c2c(O)cc(O)c(C3CCN(C)CC3O)c2o1", "note": "(racemic)", "values": [
      {"measurement": "IC50", "setting": "[5]", "result": 3.93, "unit": "µM"},
      {"measurement": "IC50", "setting": "[6]", "result": 0.46, "unit": "µM"},
      {"measurement": "IC50", "setting": "[7]", "result": 2.06, "unit": "µM"}
    ]},
    {"compound": "CN1CC[C@H](c2c(O)cc(O)c3c(=O)cc(Sc4ccccc4Cl)oc23)[C@H](O)C1", "note": "(stereo in doubt; 16)", "values": [
      {"measurement": "IC50", "setting": "[5]", "result": 2.1, "unit": "µM"},
      {"measurement": "IC50", "setting": "[8]", "result": 1.5, "unit": "µM"},
      {"measurement": "IC50", "setting": "[9]", "result": 0.16, "unit": "µM"},
      {"measurement": "IC50", "setting": "[6]", "result": 0.11, "unit": "µM"},
      {"measurement": "IC50", "setting": "[7]", "result": 16.2, "unit": "µM"},
      {"measurement": "IC50", "setting": "[1]", "result": "> 25", "unit": "µM"},
      {"measurement": "IC50", "setting": "[2]", "result": "> 50", "unit": "µM"},
      {"measurement": "IC50", "setting": "[3]", "result": 16.1, "unit": "µM"},
      {"measurement": "IC50", "setting": "[4]", "result": "> 50", "unit": "µM"},
      {"measurement": "IC50", "setting": "[10]", "result": 0.87, "unit": "µM"},
      {"measurement": "IC50", "setting": "[11]", "result": 0.03, "unit": "µM"},
      {"measurement": "IC50", "setting": "[12]", "result": 0.02, "unit": "µM"},
      {"measurement": "IC50", "setting": "[13]", "result": 0.21, "unit": "µM"}
    ]},
    {"compound": "CN1CC[C@H](c2c(O)cc(O)c3c(=O)cc(Sc4ccccc4Cl)oc23)[C@H](O)C1", "note": "(stereo in doubt; 21)", "values": [
      {"measurement": "IC50", "setting": "[5]", "result": 4.4, "unit": "µM"},
      {"measurement": "IC50", "setting": "[6]", "result": 6.1, "unit": "µM"},
      {"measurement": "IC50", "setting": "[7]", "result": "> 25", "unit": "µM"}
    ]},
    {"compound": "CN1CC[C@H](c2c(O)cc(O)c3c(=O)cc(-c4ccccc4Cl)oc23)[C@H](O)C1", "note": "[ALVOCIDIB]", "values": [
      {"measurement": "IC50", "setting": "[9]", "result": 0.05, "unit": "µM"},
      {"measurement": "IC50", "setting": "[1]", "result": 19, "unit": "µM"},
      {"measurement": "IC50", "setting": "[2]", "result": "> 50", "unit": "µM"},
      {"measurement": "IC50", "setting": "[3]", "result": 14, "unit": "µM"}
    ]},
    {"compound": "COC(=O)[C@@]1(Cc2ccc(O)c(CC=C(C)C)c2)OC(=O)C(O)=C1c1ccc(O)cc1", "note": "[BUTYROLACTONE I]", "values": [
      {"measurement": "IC50", "setting": "[7]", "result": 1000, "unit": "µM"},
      {"measurement": "IC50", "setting": "[1]", "result": 94, "unit": "µM"},
      {"measurement": "IC50", "setting": "[2]", "result": 260, "unit": "µM"},
      {"measurement": "IC50", "setting": "[3]", "result": 160, "unit": "µM"},
      {"measurement": "IC50", "setting": "[4]", "result": 590, "unit": "µM"}
    ]},
    {"compound": "Cn1cnc2c(NCc3ccccc3)nc(NCCO)nc21", "note": "[OLOMOUCINE]", "values": [
      {"measurement": "IC50", "setting": "[1]", "result": 30, "unit": "µM"},
      {"measurement": "IC50", "setting": "[2]", "result": 2000, "unit": "µM"},
      {"measurement": "IC50", "setting": "[3]", "result": 1000, "unit": "µM"}
    ]}
  ]
}
